AFI data for 26 molecules are collected here from ChEMBL document CHEMBL3045286, “Citrus limonoids and their semisynthetic derivatives as antifeedant agents against Spodoptera frugiperda larvae. A structure-activity relationship study” (2002).

In the assay the test system is Spodoptera frugiperda. Put plainly: Antifeedant activity against larvae of Spodoptera frugiperda (fall armyworm) at 100 ppm measured every 30 min for 8 hr by binary choice assay relative to control. The class given is functional. The gist of the method:
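Final-stadium larvae aged […], reared on wheatgerm diet, starved 2 h, then held singly in Petri dishes with control and treatment glass-fiber disks (2.1 cm). All disks carried 100 µL of 0.05 M sucrose. Treatment disks received compound in acetone and control disks acetone alone; disks were dried and weighed before and after. Ten larvae per compound. Feeding index = [(C − T)/(C + T)]%, mean ± SEM, Wilcoxon matched-pairs test.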
For the molecule `CC1(C)OC(=O)C=C[C@]2(C)[C@H]3CC[C@@]4(C)[C@H](c5ccoc5)OC(=O)[C@H]5O[C@]54[C@]3(C)C(=O)C[C@@H]12` [OBACUNONE], the AFI is given as 68%.
Next, `CC(=O)O[C@H]1CC(=O)OC(C)(C)[C@@H]2C[C@H](O)[C@]3(C)[C@H](CC[C@@]4(C)[C@@H](c5ccoc5)OC(=O)[C@H]5O[C@@]534)[C@@]12C` [7-BETA-NOMILOL]: 35%; `CC1(C)O[C@H]2CC(=O)OC[C@]23[C@H]2CC[C@@]4(C)[C@@H]([C@@H]5CCOC5)OC(=O)[C@H]5O[C@]54[C@]2(C)C(=O)C[C@@H]13` [PERHYDROLIMONIN]: 29%.
To `CC1(C)O[C@H]2CC(=O)OC[C@]23[C@H]2CC[C@@]4(C)[C@@H](c5ccoc5)OC(=O)[C@H]5O[C@]54[C@]2(C)/C(=N/O)C[C@@H]13` [LIMONIN-7-OXIME] belongs 68%.
Next, `CC1(C)O[C@H]2CC(=O)OC[C@]23[C@H]2CC[C@@]4(C)[C@@H]([C@H]5CCOC5)OC(=O)[C@H]5O[C@]54[C@]2(C)C(=O)C[C@@H]13` [EPI-PERHYDROLIMONIN]: 45%; `CC1(C)OC(=O)CC[C@]2(C)[C@H]3CC[C@@]4(C)[C@@H](c5ccoc5)OC(=O)[C@H]5O[C@]54[C@]3(C)C(=O)C[C@@H]12` [1,2-DIDEHYDRO-OBACUNONE]: 53%.
Molecule `CO/N=C1\C[C@H]2C(C)(C)O[C@H]3CC(=O)OC[C@]32[C@H]2CC[C@@]3(C)[C@@H](c4ccoc4)OC(=O)[C@H]4O[C@]43[C@]12C` [LIMONIN-7-METHOXIME] had an AFI of 76%.
Next, `CC(=O)O[C@@H]1C[C@H]2C(C)(C)OC(=O)C=C[C@]2(C)[C@H]2CC[C@@]3(C)[C@@H](c4ccoc4)OC(=O)[C@H]4O[C@]43[C@@]21C` [7-ALPHA-OBACUNYL ACETATE]: 24%; `CC1(C)OC(=O)C=C[C@]2(C)[C@H]3CC[C@@]4(C)[C@@H](c5ccoc5)OC(=O)[C@H]5O[C@]54[C@]3(C)[C@@H](O)C[C@@H]12` [7-BETA-OBACUNOL]: 35%.
Take `CC(=O)O/N=C1\C[C@H]2C(C)(C)OC(=O)C=C[C@]2(C)[C@H]2CC[C@@]3(C)[C@@H](c4ccoc4)OC(=O)[C@H]4O[C@]43[C@]12C` [OBACUNONE-7-OXIME ACETATE]: the AFI stood at 21%.
Next, `CC(=O)O[C@H]1C[C@H]2C(C)(C)O[C@H]3CC(=O)OC[C@]32[C@H]2CC[C@@]3(C)[C@@H](c4ccoc4)OC(=O)[C@H]4O[C@]43[C@]12C` [EPI-LIMONYL ACETATE]: 26%; `CC(=O)O/N=C1\C[C@H]2C(C)(C)OC(=O)C[C@H](OC(C)=O)[C@]2(C)[C@H]2CC[C@@]3(C)[C@@H](c4ccoc4)OC(=O)[C@H]4O[C@]43[C@]12C` [NOMILIN-7-OXIME ACETATE]: 41%.
To `CC1(C)O[C@H]2CC(=O)OC[C@]23[C@H]2CC[C@@]4(C)[C@@H](c5ccoc5)OC(=O)[C@H]5O[C@]54[C@]2(C)[C@@H](O)C[C@@H]13` [EPILIMONOL] belongs 56%; to `CC(=O)O[C@H]1CC(=O)OC(C)(C)[C@@H]2CC(=O)[C@]3(C)[C@H](CC[C@@]4(C)[C@@H](c5ccoc5)OC(=O)[C@H]5O[C@]543)[C@@]12C` [NOMILIN], 56%; to `CC(=O)O[C@H]1CC(=O)OC(C)(C)[C@@H]2C/C(=N\O)[C@]3(C)[C@H](CC[C@@]4(C)[C@@H](c5ccoc5)OC(=O)[C@H]5O[C@]543)[C@@]12C` [NOMILIN-7-OXIME], 35%.
To `CO/N=C1\C[C@H]2C(C)(C)OC(=O)C[C@H](OC(C)=O)[C@]2(C)[C@H]2CC[C@@]3(C)[C@@H](c4ccoc4)OC(=O)[C@H]4O[C@]43[C@]12C` [NOMILIN-7-METHOXIME] belongs 38%.
In turn, `CC(=O)O[C@H]1CC(=O)OC(C)(C)[C@@H]2C[C@H](OC(C)=O)[C@]3(C)[C@H](CC[C@@]4(C)[C@@H](c5ccoc5)OC(=O)[C@H]5O[C@@]534)[C@@]12C` [7-BETA-NOMILYL ACETATE] displayed an AFI of 46%.
To `CC(=O)O[C@H]1CC(=O)OC(C)(C)[C@@H]2C[C@@H](O)[C@]3(C)[C@H](CC[C@@]4(C)[C@@H](c5ccoc5)OC(=O)[C@H]5O[C@@]534)[C@@]12C` [7-ALPHA-NOMILOL] belongs 46%; to `CO/N=C1\C[C@H]2C(C)(C)OC(=O)C=C[C@]2(C)[C@H]2CC[C@@]3(C)[C@@H](c4ccoc4)OC(=O)[C@H]4O[C@]43[C@]12C` [OBACUNONE-7-METHOXIME], 29%; to `CC1(C)O[C@H]2CC(=O)OC[C@]23[C@H]2CC[C@@]4(C)[C@H](c5ccoc5)OC(=O)[C@H]5O[C@]54[C@]2(C)C(=O)C[C@@H]13` [LIMONIN], 87%.
For the molecule `CC(=O)O[C@H]1C[C@H]2C(C)(C)OC(=O)C=C[C@]2(C)[C@H]2CC[C@@]3(C)[C@@H](c4ccoc4)OC(=O)[C@H]4O[C@]43[C@]12C` [7-BETA-OBACUNYL ACETATE], the AFI amounted to 26%.
To `CC1(C)OC(=O)C=C[C@]2(C)[C@H]3CC[C@@]4(C)[C@@H](c5ccoc5)OC(=O)[C@H]5O[C@]54[C@]3(C)[C@H](O)C[C@@H]12` [7-ALPHA-OBACUNOL] belongs 53%.
To `CC1(C)O[C@H]2CC(=O)OC[C@]23[C@H]2CC[C@@]4(C)[C@@H](c5ccoc5)OC(=O)[C@H]5O[C@]54[C@]2(C)[C@H](O)C[C@@H]13` [LIMONOL] belongs 68%.
To `CC(=O)O[C@@H]1C[C@H]2C(C)(C)O[C@H]3CC(=O)OC[C@]32[C@H]2CC[C@@]3(C)[C@@H](c4ccoc4)OC(=O)[C@H]4O[C@]43[C@@]21C` [LIMONYL ACETATE] belongs 45%; to `CC(=O)O/N=C1\C[C@H]2C(C)(C)O[C@H]3CC(=O)OC[C@]32[C@H]2CC[C@@]3(C)[C@@H](c4ccoc4)OC(=O)[C@H]4O[C@]43[C@]12C` [LIMONIN-7-OXIME ACETATE], 45%.
In turn, `CC1(C)OC(=O)C=C[C@]2(C)[C@H]3CC[C@@]4(C)[C@@H](c5ccoc5)OC(=O)[C@H]5O[C@]54[C@]3(C)/C(=N/O)C[C@@H]12` [OBACUNONE-7-OXIME] had an AFI of 25%.
